Measured values as given in ChEMBL document CHEMBL2375260, “Antifungal agents from Pseudallescheria boydii SNB-CN73 isolated from a Nasutitermes sp. termite” (J Nat Prod, 2013).
≈ marks a conversion by molar mass, not a printed value.

Legend:
KB = test: Cytotoxicity against human KB cells assessed as growth inhibition; type: functional, cell-based
[1] = Cytotoxicity against human MDA435 cells assessed as growth inhibition; type: functional, cell-based; details: MDA-MB-435
Escherichia coli = test: Antibacterial activity against Escherichia coli ATCC 25922 assessed as growth inhibition after 24 hrs by […]; type: functional
[2] = Selectivity index, ratio of IC50 for human MDA435 cells to MIC for Staphylococcus aureus ATCC 29213; type: functional
Procedure, shortened: (§1)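 Selectivity index is calculated as SI = IC50/MIC. IC50 is the cytotoxicity measured in MDA435 cells (melanoma, previously described as mammary carcinoma). MIC is the EUCAST reference-protocol value for the given microbial strain.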

Aspergillus fumigatus = test: Antifungal activity against Aspergillus fumigatus SNB-AF1 assessed as growth inhibition after 24 hrs by […]; type: functional; details: SNB-AF1, 24 h
[3] = Selectivity index, ratio of IC50 for human MDA435 cells to MIC for Escherichia coli ATCC 25922; type: functional; procedure, shortened: as §1
[4] = Selectivity index, ratio of IC50 for human MDA435 cells to MIC for Aspergillus fumigatus SNB-AF1; type: functional; procedure, shortened: as §1
[5] = Selectivity index, ratio of IC50 for human MDA435 cells to MIC for Candida parapsilosis ATCC 22019; type: functional; procedure, shortened: as §1
Trichophyton rubrum = test: Antifungal activity against Trichophyton rubrum SNB-TR1 assessed as growth inhibition after 5 days by […]; type: functional; details: SNB-TR1, 120 h
Candida parapsilosis = test: Antifungal activity against Candida parapsilosis ATCC 22019 assessed as growth inhibition after 18 hrs by […]; type: functional; details: Lodderomyces parapsilosis, ATCC 22019, 18 h
[6] = Selectivity index, ratio of IC50 for human MDA435 cells to MIC for Trichophyton rubrum SNB-TR1; type: functional; procedure, shortened: as §1
[7] = Selectivity index, ratio of IC50 for human MDA435 cells to MIC for Candida albicans ATCC 10231; type: functional; procedure, shortened: as §1
Staphylococcus aureus = test: Antibacterial activity against Staphylococcus aureus ATCC 29213 assessed as growth inhibition after 24 hrs by […]; type: functional; details: ATCC 29213, 24 h
Candida albicans = test: Antifungal activity against Candida albicans ATCC 10231 assessed as growth inhibition after 18 hrs by […]; type: functional; details: ATCC 10231, 18 h
MCF7 [8] = test: Cytotoxicity against human MCF7 cells assessed as inhibition of FBS-induced cellular growth; type: functional, cell-based
MCF7 [9] = test: Cytotoxicity against human MCF7 cells assessed as inhibition of IGF1-induced cellular growth; type: functional, cell-based

Compound: CC[C@@H](C)C[C@@H](C)/C=C/CC[C@@H](O)[C@H](Cc1ccc(O)cc1)N(C)C.O=CO
- IC50 (KB): 16 µg/mL
- IC50 [1]: 24.3 µg/mL
- MIC (Escherichia coli; ATCC 25922, 24 h): 32 µg/mL
- Selectivity Index [2]: 1.5
- MIC (Aspergillus fumigatus): 32 µg/mL
- Selectivity Index [3]: 0.8
- Selectivity Index [4]: 0.8
- Selectivity Index [5]: 0.8
- MIC (Trichophyton rubrum): 4 µg/mL
- MIC (Candida parapsilosis): 32 µg/mL
- Selectivity Index [6]: 6.1
- Selectivity Index [7]: 6.1
- MIC (Staphylococcus aureus): 16 µg/mL
- MIC (Candida albicans): 4 µg/mL

Compound: OC(Cn1cncn1)(Cn1cncn1)c1ccc(F)cc1F [FLUCONAZOLE]
- MIC (Candida parapsilosis): 4 µg/mL (≈ 13.1 µM)
- MIC (Candida albicans): 4 µg/mL (≈ 13.1 µM)

Compound: CCC(C)n1ncn(-c2ccc(N3CCN(c4ccc(OCC5COC(Cn6cncn6)(c6ccc(Cl)cc6Cl)O5)cc4)CC3)cc2)c1=O (stereo unspecified) [ITRACONAZOLE]
- MIC (Aspergillus fumigatus): 0.5 µg/mL (≈ 0.709 µM)
- MIC (Trichophyton rubrum): 0.25 µg/mL (≈ 0.354 µM)

Compound: Cc1onc(-c2ccccc2)c1C(=O)N[C@@H]1C(=O)N2[C@@H]1SC(C)(C)[C@@H]2C(=O)O [OXACILLIN]
- MIC (Staphylococcus aureus): 0.5 µg/mL (≈ 1.25 µM)

Compound: CC[C@@H](C)C[C@@H](C)/C=C/CC[C@@H](O)[C@H](Cc1ccc(O)cc1)NC [TYROSCHERIN 8]
- IC50 (MCF7 [8]): 6.2 µM
- IC50 (MCF7 [9]): 0.03 µM

Compound: CC[C@@H](C)C[C@@H](C)/C=C/CC[C@@H](O)[C@H](Cc1ccc(O)cc1)NC.O=CO [TYROSCHERIN FORMATE]
- IC50 (KB): 8.6 µg/mL
- IC50 [1]: 20 µg/mL
- MIC (Escherichia coli; ATCC 25922, 24 h): 16 µg/mL
- Selectivity Index [2]: 2.5
- MIC (Aspergillus fumigatus): 16 µg/mL
- Selectivity Index [3]: 1.3
- Selectivity Index [4]: 1.3
- Selectivity Index [5]: 1.3
- MIC (Trichophyton rubrum): 2 µg/mL
- MIC (Candida parapsilosis): 16 µg/mL
- Selectivity Index [6]: 10
- Selectivity Index [7]: 10
- MIC (Staphylococcus aureus): 8 µg/mL
- MIC (Candida albicans): 2 µg/mL

Compound: GENTAMICIN
- MIC (Escherichia coli): 8 µg/mL
